Common to all, as to format: functional
For test [1], the system named is Bacillus subtilis. Kind of test: Antibacterial activity against Bacillus subtilis […] after 24 to 48 hrs by agar dilution method. The method in brief: (§1)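 Agar dilution per NCCLS. Compounds were dissolved in 15%–30% DMSO in water, serially two-fold diluted in distilled water (11 dilutions) and incorporated into hot Mueller–Hinton agar at a tenfold further dilution. Inocula from blood slants were adjusted to about 10^5–10^6 CFU/mL in 0.90% saline and spotted onto the plates, then incubated at 36.5 °C for 24–48 h. MIC was the lowest concentration giving complete growth inhibition; run in triplicate.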

In test [2] the test system is Escherichia coli. The test is described as follows: Antibacterial activity against Escherichia coli ATCC 25922 after 24 to 48 hrs by agar dilution method. The method in brief:
as §1
For orientation: In agar dilution the substance is mixed into plates at graded concentrations.

For test [3], the system named is Staphylococcus aureus. Kind of test: Antibacterial activity against […] Staphylococcus aureus ATCC 29213 after 24 to 48 hrs by agar dilution method. The method in brief:
(§2)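 Agar dilution per NCCLS. Compounds at 1.28 mg/mL stock in 15%–30% DMSO/water, two-fold serial dilutions (11 total) in water, mixed 1:10 into hot Mueller-Hinton agar. Inocula from blood slants adjusted to about 10^5–10^6 CFU/mL in 0.90% saline, spotted onto plates, incubated 36.5 °C for 24–48 h. MIC is the lowest concentration giving complete growth inhibition. Run in triplicate.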

In test [4] the test system is Staphylococcus epidermidis. Kind of test: Antibacterial activity against […] Staphylococcus epidermidis ATCC 35984 after 24 to 48 hrs by agar dilution method. The note with it: RP62A. The method in brief: as §2
In test [5] the test system is Staphylococcus aureus. Kind of test: Antibacterial activity against […] Staphylococcus aureus in iv dosed neutropenic mouse systemic infection model assessed as increase in mouse survival measured on day 4. A digest of the protocol: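 Male and female mice made neutropenic with ip cyclophosphamide, 150 mg/kg for four days, then 100 mg/kg one day before inoculation. Infected ip with 0.5 mL MRSA at 10^9 CFU/mL, 10 per group. About 1 h later dosed iv at 2, 3, 4.46, 6.64 and 10 mg/kg in 0.5 mL soybean lecithin:sterile water (1:30). Endpoint was survival at day 4. ED50 calculated by Reed–Muench using the Hill equation.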

In brackets after ≈: the same amount, converted by molar mass.

A word on the MIC: it is the least concentration at which growth counts as inhibited. Higher therefore signals weaker potency. As to `C=C[C@]1(C)C[C@@H](OC(=O)CSc2nc(O)cc(NC(=O)[C@H](N)C(C)C)n2)[C@]2(C)[C@H](C)CC[C@]3(CCC(=O)[C@H]32)[C@@H](C)[C@@H]1O`, the MIC was determined as 8 µg/mL (≈ 13.3 µM) in test [1], 64 µg/mL (≈ 106 µM) in test [2], 1 µg/mL (≈ 1.66 µM) in test [3] and 0.125 µg/mL (≈ 0.207 µM) in test [4].
The like results for `C=C[C@]1(C)C[C@@H](OC(=O)CSc2nc(O)cc(NC(=O)[C@@H]3CCCCN3)n2)[C@]2(C)[C@H](C)CC[C@]3(CCC(=O)[C@H]32)[C@@H](C)[C@@H]1O` were, in that order, 16 µg/mL (≈ 26 µM), 16 µg/mL (≈ 26 µM), 4 µg/mL (≈ 6.51 µM) and 1 µg/mL (≈ 1.63 µM).
The matching figures for `C=C[C@]1(C)C[C@@H](OC(=O)CSc2nc(N)cc(=O)n2C)[C@]2(C)[C@H](C)CC[C@]3(CCC(=O)[C@H]32)[C@@H](C)[C@@H]1O`: 16 µg/mL (≈ 30.9 µM), 32 µg/mL (≈ 61.8 µM), 2 µg/mL (≈ 3.86 µM) and 1 µg/mL (≈ 1.93 µM).
Turning to `C=C[C@]1(C)C[C@@H](OC(=O)CSc2nc(O)cc(NC(=O)[C@@H](N)C(C)C)n2)[C@]2(C)[C@H](C)CC[C@]3(CCC(=O)[C@H]32)[C@@H](C)[C@@H]1O`, the MIC in test [1] worked out at 16 µg/mL (≈ 26.5 µM); in test [2] it was 32 µg/mL (≈ 53.1 µM); in test [3], 2 µg/mL (≈ 3.32 µM); in test [4], 0.5 µg/mL (≈ 0.829 µM).
The like results for `C=C[C@]1(C)C[C@@H](OC(=O)CSc2nc(N)cc(OC)n2)[C@]2(C)[C@H](C)CC[C@]3(CCC(=O)[C@H]32)[C@@H](C)[C@@H]1O` were, in that order, 16 µg/mL (≈ 30.9 µM), 32 µg/mL (≈ 61.8 µM), 1 µg/mL (≈ 1.93 µM) and 0.5 µg/mL (≈ 0.966 µM).
As a reminder, the ED50 is the dose at which the effect has come halfway, by size or by number of responders. As for `C=C[C@]1(C)C[C@@H](OC(=O)CSCCN(CC)CC)[C@]2(C)[C@H](C)CC[C@]3(CCC(=O)[C@H]32)[C@@H](C)[C@@H]1O.O=C(O)/C=C/C(=O)O` [TIAMULIN FUMARATE], the MIC in test [1] stood at 32 µg/mL; in test [2], 8 µg/mL; in test [3], 0.5 µg/mL; in test [4], 0.25 µg/mL. In test [5], the Activity entry was “Dose-dependent effect”. For the same molecule, the ED50 in test [5] (96 h) was 5.95 mg/kg.
`C=C[C@]1(C)C[C@@H](OC(=O)CSc2nc(O)cc(NC(C)=O)n2)[C@]2(C)[C@H](C)CC[C@]3(CCC(=O)[C@H]32)[C@@H](C)[C@@H]1O`: the MIC was found to be 32 µg/mL (≈ 58.6 µM) in test [1] and 8 µg/mL (≈ 14.7 µM) in test [2].
Turning to `C=C[C@]1(C)C[C@@H](OC(=O)CSc2nc(O)cc(NC(=O)[C@H]3CCCCN3)n2)[C@]2(C)[C@H](C)CC[C@]3(CCC(=O)[C@H]32)[C@@H](C)[C@@H]1O`, the MIC in test [1] was 16 µg/mL (≈ 26 µM); in test [2], 32 µg/mL (≈ 52 µM); in test [3], 8 µg/mL (≈ 13 µM); in test [4] it was 2 µg/mL (≈ 3.25 µM).
The like results for `C=C[C@]1(C)C[C@@H](OC(=O)CSc2nc(N)cc(O)n2)[C@]2(C)[C@H](C)CC[C@]3(CCC(=O)[C@H]32)[C@@H](C)[C@@H]1O` were, in that order, 32 µg/mL (≈ 63.5 µM), 16 µg/mL (≈ 31.8 µM), 0.25 µg/mL (≈ 0.496 µM) and 0.125 µg/mL (≈ 0.248 µM).

For the origin of these results see ChEMBL document CHEMBL3608216, “Synthesis and evaluation of novel pleuromutilin derivatives with a substituted pyrimidine moiety” (2015).
